Test results taken from ChEMBL document CHEMBL1129794, “Synthesis and evaluation of 2-[(5-methylbenz-1-ox-4-azin-6-yl)imino]imidazoline, a potent, peripherally acting alpha 2 adrenoceptor agonist” (J Med Chem, 1996).

Key:
[1] = pKa value determined in the presence of the partition solvent for guanidine subunit.; format: physicochemical
How it was run: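 Potentiometric titration: compound dissolved, solution titrated to predetermined final pH; pKa measured in water and again with octanol or dodecane added before titration; log P derived from shift between aqueous pKa and pKa in presence of partition solvent.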

[2] = target: T1, Adrenergic receptor alpha-1 (Homo sapiens, UniProt P35348+P25100+P35368); experiment: Compound was tested for binding affinity based on dissociation constant of Alpha-1 adrenergic receptor; format: protein assay
T1 sequence (P35348 whole entry): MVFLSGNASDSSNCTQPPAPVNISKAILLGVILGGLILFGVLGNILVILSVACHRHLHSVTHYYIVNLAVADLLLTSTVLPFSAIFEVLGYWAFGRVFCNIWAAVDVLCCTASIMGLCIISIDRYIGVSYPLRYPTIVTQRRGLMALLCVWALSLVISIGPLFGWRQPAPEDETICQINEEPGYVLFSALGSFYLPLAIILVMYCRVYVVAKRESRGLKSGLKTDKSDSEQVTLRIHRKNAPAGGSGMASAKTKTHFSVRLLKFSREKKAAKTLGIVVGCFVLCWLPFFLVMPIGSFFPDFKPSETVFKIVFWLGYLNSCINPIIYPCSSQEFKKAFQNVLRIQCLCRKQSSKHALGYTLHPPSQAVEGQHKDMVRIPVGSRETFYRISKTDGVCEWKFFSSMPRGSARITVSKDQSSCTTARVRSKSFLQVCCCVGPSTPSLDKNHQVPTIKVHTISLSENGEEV
T1 sequence (P25100 whole entry): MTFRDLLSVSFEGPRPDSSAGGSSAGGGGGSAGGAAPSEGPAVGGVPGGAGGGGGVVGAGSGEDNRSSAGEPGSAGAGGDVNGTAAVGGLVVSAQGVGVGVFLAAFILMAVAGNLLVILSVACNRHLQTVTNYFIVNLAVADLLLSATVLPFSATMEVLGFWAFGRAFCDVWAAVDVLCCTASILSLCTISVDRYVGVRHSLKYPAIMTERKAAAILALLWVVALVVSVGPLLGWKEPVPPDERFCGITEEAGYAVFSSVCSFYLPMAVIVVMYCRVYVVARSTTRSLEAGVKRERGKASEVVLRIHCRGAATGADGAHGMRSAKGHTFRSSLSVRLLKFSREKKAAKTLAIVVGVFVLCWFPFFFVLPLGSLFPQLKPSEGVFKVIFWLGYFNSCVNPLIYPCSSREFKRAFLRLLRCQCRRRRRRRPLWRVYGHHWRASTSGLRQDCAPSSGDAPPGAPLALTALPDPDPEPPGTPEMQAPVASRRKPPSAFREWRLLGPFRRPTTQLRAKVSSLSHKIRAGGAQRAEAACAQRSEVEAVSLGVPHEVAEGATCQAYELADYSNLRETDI
T1 sequence (P35368 whole entry): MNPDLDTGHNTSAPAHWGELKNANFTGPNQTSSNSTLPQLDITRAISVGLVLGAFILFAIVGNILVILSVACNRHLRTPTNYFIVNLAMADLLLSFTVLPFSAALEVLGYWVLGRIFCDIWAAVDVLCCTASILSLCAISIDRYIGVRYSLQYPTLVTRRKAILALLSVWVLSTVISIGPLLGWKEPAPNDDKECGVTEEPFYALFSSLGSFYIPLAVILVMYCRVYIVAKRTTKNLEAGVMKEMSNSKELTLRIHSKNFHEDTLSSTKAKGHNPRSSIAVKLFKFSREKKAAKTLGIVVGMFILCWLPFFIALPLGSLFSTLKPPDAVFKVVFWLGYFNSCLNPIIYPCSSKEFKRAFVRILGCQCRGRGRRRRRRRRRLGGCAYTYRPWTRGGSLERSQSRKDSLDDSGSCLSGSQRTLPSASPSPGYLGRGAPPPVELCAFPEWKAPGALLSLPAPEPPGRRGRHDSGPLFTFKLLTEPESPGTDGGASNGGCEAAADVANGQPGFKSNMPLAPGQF

[3] = target: T2, Adrenergic receptor alpha-2 (Homo sapiens, UniProt P08913+P18825+P18089); experiment: Compound was tested for concentration that produced 50% contractile response relative to maximum response to norepinephrine for Alpha-2 adrenergic receptor in rabbit vas deferens; format: functional, tissue-based, Oryctolagus cuniculus; conditions: target entry is the homologue from another species
T2 sequence (P08913 whole entry): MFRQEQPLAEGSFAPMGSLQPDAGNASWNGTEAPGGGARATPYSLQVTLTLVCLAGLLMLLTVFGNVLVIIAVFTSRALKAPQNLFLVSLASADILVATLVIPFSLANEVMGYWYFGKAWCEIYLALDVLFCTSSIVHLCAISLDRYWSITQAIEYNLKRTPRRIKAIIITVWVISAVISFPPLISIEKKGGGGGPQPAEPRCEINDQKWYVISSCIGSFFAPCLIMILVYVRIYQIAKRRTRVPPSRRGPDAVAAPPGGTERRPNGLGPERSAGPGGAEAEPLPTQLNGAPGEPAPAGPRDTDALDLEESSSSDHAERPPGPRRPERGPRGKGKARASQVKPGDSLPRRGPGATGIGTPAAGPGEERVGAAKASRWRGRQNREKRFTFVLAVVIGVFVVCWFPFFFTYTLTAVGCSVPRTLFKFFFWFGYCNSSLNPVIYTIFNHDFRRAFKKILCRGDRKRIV
T2 sequence (P18825 whole entry): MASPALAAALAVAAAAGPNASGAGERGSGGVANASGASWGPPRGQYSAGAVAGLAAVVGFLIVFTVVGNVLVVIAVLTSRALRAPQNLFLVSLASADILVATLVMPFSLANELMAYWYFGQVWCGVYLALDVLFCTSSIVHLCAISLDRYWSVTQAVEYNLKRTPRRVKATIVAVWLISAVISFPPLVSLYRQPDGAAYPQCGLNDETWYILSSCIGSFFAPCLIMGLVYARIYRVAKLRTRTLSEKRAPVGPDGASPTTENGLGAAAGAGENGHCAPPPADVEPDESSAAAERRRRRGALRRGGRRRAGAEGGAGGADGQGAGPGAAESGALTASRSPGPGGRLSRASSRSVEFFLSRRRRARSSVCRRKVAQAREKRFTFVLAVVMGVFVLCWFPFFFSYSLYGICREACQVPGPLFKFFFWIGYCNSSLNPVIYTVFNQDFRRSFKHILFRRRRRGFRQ
T2 sequence (P18089 whole entry): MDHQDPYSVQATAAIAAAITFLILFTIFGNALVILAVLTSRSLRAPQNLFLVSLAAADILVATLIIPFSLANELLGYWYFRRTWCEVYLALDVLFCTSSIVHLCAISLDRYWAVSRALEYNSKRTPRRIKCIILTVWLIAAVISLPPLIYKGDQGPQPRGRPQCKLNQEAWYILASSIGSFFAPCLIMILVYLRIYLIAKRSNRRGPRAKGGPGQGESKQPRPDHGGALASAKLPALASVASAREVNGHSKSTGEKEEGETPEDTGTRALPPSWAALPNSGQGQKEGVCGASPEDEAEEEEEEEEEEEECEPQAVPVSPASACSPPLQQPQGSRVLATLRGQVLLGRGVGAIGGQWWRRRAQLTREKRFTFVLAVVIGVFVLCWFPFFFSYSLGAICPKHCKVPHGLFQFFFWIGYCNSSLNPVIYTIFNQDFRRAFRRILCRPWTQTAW

[4] = target: T3, Alpha-2C adrenergic receptor (Homo sapiens, UniProt P18825); experiment: Compound was tested in vitro for binding affinity against Alpha-2C adrenergic receptor from cloned human C-2 receptor transfected into Chinese hamster ovary (CHO) cells; format: cell-based
T3 sequence (P18825 whole entry): T2 sequence (P18825 whole entry)
How it was run: (§1)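 Membrane binding using cloned receptors expressed in transfected CHO cells: alpha-2A human C-10, alpha-2B rat RNG, alpha-2C human C-2.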

[5] = target: T4, Alpha-2B adrenergic receptor (Rattus norvegicus, UniProt P19328); experiment: Compound was tested in vitro for binding affinity against Alpha-2B adrenergic receptor from cloned rat RNG receptor transfected into Chinese hamster ovary (CHO) cells; format: cell-based; how it was run: as §1
T4 sequence (P19328 whole entry): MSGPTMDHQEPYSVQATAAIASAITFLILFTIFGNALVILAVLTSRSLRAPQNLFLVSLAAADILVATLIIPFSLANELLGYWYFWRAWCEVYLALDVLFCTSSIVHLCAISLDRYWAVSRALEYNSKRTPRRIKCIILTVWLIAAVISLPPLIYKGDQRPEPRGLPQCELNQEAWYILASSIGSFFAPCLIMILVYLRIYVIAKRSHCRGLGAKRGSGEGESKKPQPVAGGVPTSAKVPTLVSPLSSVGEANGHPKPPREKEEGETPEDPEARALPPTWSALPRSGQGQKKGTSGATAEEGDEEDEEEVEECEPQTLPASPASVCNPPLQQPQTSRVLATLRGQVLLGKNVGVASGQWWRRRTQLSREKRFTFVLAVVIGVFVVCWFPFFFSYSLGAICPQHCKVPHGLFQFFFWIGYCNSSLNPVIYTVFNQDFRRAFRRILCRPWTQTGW

[6] = target: T5, Alpha-2A adrenergic receptor (Homo sapiens, UniProt P08913); experiment: Compound was tested in vitro for binding affinity against Alpha-2A adrenergic receptor from cloned human C-10 receptor transfected into Chinese hamster ovary (CHO) cells; format: cell-based; how it was run: as §1
T5 sequence (P08913 whole entry): T2 sequence (P08913 whole entry)

Structure (SMILES)	pKa [1]	Ki [2]	EC50 [3]	Ki [4]	Ki [5]	Ki [6]
Cc1c(NC2=NCCN2)ccc2c1NCCO2	11.1	470 nM	1.2 nM	–	–	–
Cc1c(NC2=NCCN2)ccc2nccnc12	9.4	–	0.26 nM	27 nM	17 nM	2 nM
Cc1c(NC2=NCCN2)ccc2c1NCCN2	11.3	–	3.5 nM	120 nM	–	–
Nc1cc(Cl)c(N=C2NCCN2)c(Cl)c1 [APRACLONIDINE]	–	180 nM	–	30 nM	–	–
